Assay results published in ChEMBL document CHEMBL2331221, “Potent elastase inhibitors from cyanobacteria: structural basis and mechanisms mediating cytoprotective and anti-inflammatory effects in bronchial epithelial cells” (J Med Chem, 2013).
Active and inactive are the calls of the source. The rule behind the calls is not given here.

Columns and labels:
[1] = Inhibition of human pancreatic chymotrypsin assessed as proteolysis using N-succinyl-Ala-Ala-Pro-Phe-p-nitroanilide substrate incubated for 30 mins prior to substrate addition
[2] = species: Homo sapiens; experiment: Inhibition of human pancreatic chymotrypsin assessed as proteolysis using N-succinyl-Ala-Ala-Pro-Phe-p-nitroanilide substrate incubated at 10 uM for 30 mins prior to substrate addition; design: scale not given: the % may be the effect or the level left
How it was run: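 Pancreatic chymotrypsin, bovine at 100 μg/mL or human at 50 μg/mL; reaction buffer, enzyme and inhibitor (DMSO) incubated 30 min at room temperature, then substrate added (bovine: N-succinyl-Gly-Gly-Phe-pNA; human: N-succinyl-Ala-Ala-Pro-Phe-pNA). Absorbance read at 405 nm; activity from reaction slope relative to solvent control.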

[3] = Antiproteolytic activity against elastase (unknown origin); design: species or system Homo sapiens
How it was run: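 Inhibitor in DMSO pre-incubated with elastase in Tris-HCl pH 8.0 for 15 min at room temperature. Reaction started with N-succinyl-Ala-Ala-Ala-p-nitroanilide (2 mM in the added substrate solution). Absorbance at 405 nm read every 30 s. Activity is the initial slope of each progress curve, as percent of the uninhibited reaction.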

[4] = Inhibition of porcine pancreatic elastase assessed as proteolysis using N-succinyl-Ala-Ala-Ala-p-nitroanilide substrate incubated for 15 mins prior to substrate addition measured every 30 seconds; design: species or system Sus scrofa
[5] = Inhibition of bovine pancreatic chymotrypsin assessed as proteolysis using N-succinyl-Gly-Gly-Phe-p-nitroanilide substrate incubated for 30 mins prior to substrate addition; design: species or system Bos taurus
[6] = target: T1, Neutrophil elastase (Homo sapiens) (UniProt P08246); settings: BEAS2B, 100 uM
T1 sequence (whole entry): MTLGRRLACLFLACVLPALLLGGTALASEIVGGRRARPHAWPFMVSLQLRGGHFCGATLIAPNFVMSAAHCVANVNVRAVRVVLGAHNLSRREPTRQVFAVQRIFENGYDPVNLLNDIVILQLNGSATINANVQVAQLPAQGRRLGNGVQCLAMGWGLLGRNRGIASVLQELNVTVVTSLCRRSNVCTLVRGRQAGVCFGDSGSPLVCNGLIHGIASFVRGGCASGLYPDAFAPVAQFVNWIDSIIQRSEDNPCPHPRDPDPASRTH

[7] = target: T1, Neutrophil elastase (Homo sapiens); settings: BEAS2B, 100 uM; remark: listed apart in the source
[8] = target: T1, Neutrophil elastase (Homo sapiens); settings: BEAS2B, 100 uM; remark: listed apart in the source

SMILES: C/C=C1\NC(=O)[C@@H](NC(=O)[C@@H](NC(=O)[C@@H](COS(=O)(=O)O)OC)C(C)C)[C@@H](C)OC(=O)[C@H]([C@H](C)CC)NC(=O)[C@H](Cc2ccc(O)cc2)N(C)C(=O)[C@H](Cc2ccccc2)N2C(=O)[C@H](CC[C@H]2O)NC1=O [symplostatin 8]
- IC50 [1]: > 10 µM
- Activity [2]: 69%

SMILES: C/C=C1\NC(=O)[C@@H](NC(=O)[C@@H](NC(=O)[C@H](C)NC(C)=O)C(C)C)[C@@H](C)OC(=O)[C@H](C(C)C)NC(=O)[C@H](Cc2ccc(O)cc2)N(C)C(=O)[C@H](Cc2ccccc2)N2C(=O)[C@H](CC[C@H]2O)NC1=O [LYNGBYASTATIN 8]
- IC50 [3]: 120 nM

SMILES: C/C=C1\NC(=O)[C@@H](NC(=O)[C@@H](NC(=O)[C@H](C)NC(=O)CCC)C(C)C)[C@@H](C)OC(=O)[C@H](C(C)C)NC(=O)[C@H](Cc2ccc(O)cc2)N(C)C(=O)[C@H](Cc2ccccc2)N2C(=O)[C@H](CC[C@H]2O)NC1=O [LYNGBYASTATIN 9]
- IC50 [3]: 120 nM

SMILES: C/C=C1\NC(=O)[C@@H](NC(=O)[C@@H](NC(=O)[C@@H](COS(=O)(=O)O)OC)[C@@H](C)CC)[C@@H](C)OC(=O)[C@H]([C@H](C)CC)NC(=O)[C@H](Cc2ccc(O)cc2)N(C)C(=O)[C@H](Cc2ccccc2)N2C(=O)[C@H](CC[C@H]2O)NC1=O [symplostatin 10]
- IC50 [1]: > 10 µM
- Activity [2]: 79.4%

SMILES: C/C=C1\NC(=O)[C@@H](NC(=O)[C@@H](NC(=O)[C@@H](COS(=O)(=O)O)OC)[C@@H](C)CC)[C@@H](C)OC(=O)[C@H]([C@H](C)CC)NC(=O)[C@H](Cc2ccccc2)N(C)C(=O)[C@H](Cc2ccccc2)N2C(=O)[C@H](CC[C@H]2O)NC1=O [symplostatin 7]
- IC50 [1]: > 10 µM
- Activity [2]: 70.7%

SMILES: C/C=C1\NC(=O)[C@@H](NC(=O)[C@@H](NC(=O)[C@@H](COS(=O)(=O)O)OC)C(C)C)[C@@H](C)OC(=O)[C@H](C(C)C)NC(=O)[C@H](Cc2ccccc2)N(C)C(=O)[C@H](Cc2ccccc2)N2C(=O)[C@H](CC[C@H]2O)NC1=O [symplostatin 6]
- IC50 [1]: > 10 µM
- Activity [2]: 90.6%

SMILES: C/C=C1\NC(=O)[C@@H](NC(=O)[C@@H](NC(=O)[C@@H](COS(=O)(=O)O)OC)C(C)C)[C@@H](C)OC(=O)[C@H](C(C)C)NC(=O)[C@H](Cc2ccc(O)cc2)N(C)C(=O)[C@H](Cc2ccccc2)N2C(=O)[C@H](CC[C@H]2O)NC1=O [symplostatin 9]
- IC50 [1]: > 10 µM
- Activity [2]: 73.9%

SMILES: C/C=C1\NC(=O)[C@@H](NC(=O)[C@H](CCc2ccc(O)cc2)NC(=O)[C@H](C)NC(=O)[C@H](O)COS(=O)(=O)O)[C@@H](C)OC(=O)[C@H](C(C)C)NC(=O)[C@H](Cc2ccc(O)cc2)N(C)C(=O)[C@H](Cc2ccccc2)N2C(=O)[C@H](CC[C@H]2O)NC1=O [LYNGBYASTATIN 4]
- IC50 [1]: > 10 µM
- Activity [2]: 72.2%

SMILES: CC(C)(C)C(=O)Oc1ccc(S(=O)(=O)Nc2ccccc2C(=O)NCC(=O)O)cc1
- IC50 [4]: 2810 nM
- IC50 [5]: 4.08 µM
- IC50 [1]: > 10 µM
- inhibition [6]: Active
- inhibition [7]: Active
- inhibition [8]: Active
- Activity [2]: 55.1%
